In ChEMBL document CHEMBL2375316, “Neocosmospora sp.-derived resorcylic acid lactones with in vitro binding affinity for human opioid and cannabinoid receptors” (J Nat Prod, 2013):

What was measured:
[1] = target: T1, Delta-type opioid receptor (Homo sapiens, UniProt P41143); assay: Displacement of [3H]-enkephalin from human delta opioid receptor transfected in CHOK1 cells at 10 uM after 60 mins relative to control; assay type: cell-based; details: CHO-K1
[2] = target: Mu-type opioid receptor (Homo sapiens) (UniProt P35372); details: CHO-K1, at 10 µM
Chain of Mu-type opioid receptor (Homo sapiens) (P35372 whole entry): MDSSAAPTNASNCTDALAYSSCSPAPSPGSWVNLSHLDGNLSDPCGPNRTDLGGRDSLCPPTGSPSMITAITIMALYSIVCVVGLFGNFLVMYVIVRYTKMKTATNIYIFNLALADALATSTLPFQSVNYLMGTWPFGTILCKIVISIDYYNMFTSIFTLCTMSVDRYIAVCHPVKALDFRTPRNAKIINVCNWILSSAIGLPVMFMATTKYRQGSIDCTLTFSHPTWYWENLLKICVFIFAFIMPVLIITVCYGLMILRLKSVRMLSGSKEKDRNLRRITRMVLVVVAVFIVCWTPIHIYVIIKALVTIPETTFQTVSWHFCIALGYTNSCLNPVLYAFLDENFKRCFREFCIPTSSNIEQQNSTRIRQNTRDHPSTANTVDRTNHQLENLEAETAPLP

[3] = target: Kappa-type opioid receptor (Homo sapiens) (UniProt P41145); details: CHO-K1, at 10 µM
Chain of Kappa-type opioid receptor (Homo sapiens) (P41145 whole entry): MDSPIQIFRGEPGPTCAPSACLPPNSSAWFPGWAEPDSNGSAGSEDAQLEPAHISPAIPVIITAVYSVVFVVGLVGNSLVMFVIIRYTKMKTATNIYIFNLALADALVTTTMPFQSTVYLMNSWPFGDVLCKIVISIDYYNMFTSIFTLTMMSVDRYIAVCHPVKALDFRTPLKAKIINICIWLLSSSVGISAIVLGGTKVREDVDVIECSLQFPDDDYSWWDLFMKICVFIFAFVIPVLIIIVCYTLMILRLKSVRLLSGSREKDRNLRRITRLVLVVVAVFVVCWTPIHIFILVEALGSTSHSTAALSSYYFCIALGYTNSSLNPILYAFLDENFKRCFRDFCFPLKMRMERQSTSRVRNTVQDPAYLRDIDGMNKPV

[4] = target: Cannabinoid receptor 2 (Homo sapiens) (UniProt P34972); assay: Displacement of [3H]-CP55940 from human recombinant CB2 receptor transfected in HEK293 cells at 10 uM after 90 mins relative to control; assay type: cell-based
Chain of Cannabinoid receptor 2 (Homo sapiens) (P34972 whole entry): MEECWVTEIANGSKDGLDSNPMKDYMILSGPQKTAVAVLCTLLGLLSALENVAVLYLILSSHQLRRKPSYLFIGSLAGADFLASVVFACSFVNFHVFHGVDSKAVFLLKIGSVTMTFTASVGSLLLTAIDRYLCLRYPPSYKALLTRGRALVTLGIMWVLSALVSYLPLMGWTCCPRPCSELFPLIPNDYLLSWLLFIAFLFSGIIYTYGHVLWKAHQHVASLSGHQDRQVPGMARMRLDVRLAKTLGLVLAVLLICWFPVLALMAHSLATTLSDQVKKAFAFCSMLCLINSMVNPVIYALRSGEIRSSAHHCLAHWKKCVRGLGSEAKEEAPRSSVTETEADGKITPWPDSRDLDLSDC

[5] = target: Cannabinoid receptor 1 (Homo sapiens) (UniProt P21554); assay: Displacement of [3H]-CP55940 from human recombinant CB1 receptor transfected in HEK293 cells at 10 uM after 90 mins relative to control; assay type: cell-based
Chain of Cannabinoid receptor 1 (Homo sapiens) (P21554 whole entry): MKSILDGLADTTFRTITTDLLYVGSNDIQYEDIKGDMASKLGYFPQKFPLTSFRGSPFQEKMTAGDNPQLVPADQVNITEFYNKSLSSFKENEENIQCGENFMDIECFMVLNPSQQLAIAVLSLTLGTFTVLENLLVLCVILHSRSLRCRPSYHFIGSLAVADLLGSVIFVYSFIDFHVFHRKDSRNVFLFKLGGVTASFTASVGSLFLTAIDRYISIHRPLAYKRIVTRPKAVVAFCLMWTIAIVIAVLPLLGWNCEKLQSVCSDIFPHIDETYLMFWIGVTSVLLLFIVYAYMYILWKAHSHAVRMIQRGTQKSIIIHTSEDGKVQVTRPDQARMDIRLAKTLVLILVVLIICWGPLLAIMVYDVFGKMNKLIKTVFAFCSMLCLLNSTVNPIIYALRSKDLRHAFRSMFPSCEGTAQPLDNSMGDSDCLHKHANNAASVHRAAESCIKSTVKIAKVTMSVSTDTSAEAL

[6] = target: T1, Delta-type opioid receptor; assay: Agonist activity at human delta opioid receptor transfected in CHOK1 cells after 60 mins by [35S]GTPgammaS binding assay relative to control; assay type: functional, cell-based; details: CHO-K1
In short: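 [35S]GTPγS functional assay on membranes from CHO-K1 cells stably expressing δ-opioid receptor; diluted compound incubated with membrane at predetermined protein level plus 0.05 nM [35S]GTPγS, 60 min at room temperature. Terminated by vacuum filtration through GF/C filters, 10 washes 50 mM Tris-HCl pH 7.4, scintillation counting. Basal binding defined as binding with GTPγS buffers.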

[7] = target: T1, Delta-type opioid receptor; assay: Agonist activity at human delta opioid receptor transfected in CHOK1 cells after 60 mins by [35S]GTPgammaS binding assay
[8] = target: T1, Delta-type opioid receptor; assay: Displacement of [3H]-enkephalin from human delta opioid receptor transfected in CHOK1 cells after 60 mins; assay type: cell-based, CHO-K1

T1 sequence (P41143 whole entry): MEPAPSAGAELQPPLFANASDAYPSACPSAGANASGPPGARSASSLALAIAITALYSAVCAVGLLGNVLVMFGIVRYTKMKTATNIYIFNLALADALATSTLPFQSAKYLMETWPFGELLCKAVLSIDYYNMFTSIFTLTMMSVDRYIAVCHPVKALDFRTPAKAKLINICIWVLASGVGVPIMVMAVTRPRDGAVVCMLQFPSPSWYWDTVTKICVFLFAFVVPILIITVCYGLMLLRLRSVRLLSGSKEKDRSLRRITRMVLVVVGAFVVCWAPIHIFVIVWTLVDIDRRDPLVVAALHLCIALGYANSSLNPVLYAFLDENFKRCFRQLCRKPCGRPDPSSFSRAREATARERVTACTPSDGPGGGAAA

Compound	inhibition [1]	inhibition [2]	inhibition [3]	inhibition [4]	inhibition [5]	Emax [6]	EC50 [7]	IC50 [8]	Ki [8]
C[C@@H]1C/C=C/CCCCC(=O)Cc2cc(O)cc(O)c2C(=O)O1	45.7%	8.7%	24.7%						
COc1cc(O)c2c(c1)CC(=O)CCCC/C=C/C[C@@H](C)OC2=O	44.7%	22.4%	11.4%	44.5%					
C[C@@H]1C[C@H]2O[C@@H]2/C=C\C=C\C(=O)Cc2c(Cl)c(O)cc(O)c2C(=O)O1		84.9%		13%	30.7%				
CCCCCCC(C)(C)c1ccc([C@@H]2C[C@H](O)CC[C@H]2CCCO)c(O)c1				90.3%	88.8%				
COc1cc(O)c2c(c1)CC(=O)CCCC(=O)CCC[C@@H](C)OC2=O	54.9%	24%	32.7%	46.3%		2400%	239 nM	14.6 µM	7.31 µM
C[C@@H]1CCCC(=O)CCCC(=O)Cc2cc(O)cc(O)c2C(=O)O1		41.3%	8.1%	27.7%	47.4%				
